Experimental data reported in ChEMBL document CHEMBL5252603, “Discovery of 2-aminoquinolone acid derivatives as potent inhibitors of SARS-CoV-2” (Bioorg Med Chem Lett, 2023).
pEC50, pIC50: −log10 of the molar value.

Columns and labels:
Vero = assay: Cytotoxicity against african green monkey Vero cells; format: toxicity, cell-based; conditions: chlorocebus sabaeus
In short: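 Uninfected Vero cells were tested in parallel with the antiviral immunocytochemistry assay. CC50 was derived from at least two independent experiments.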

SARS-CoV-2 = assay: Antiviral activity against Severe acute respiratory syndrome coronavirus 2 infected in Vero cells; format: functional, organism-based; conditions: Severe acute respiratory syndrome coronavirus 2, Vero
[1] = Selectivity index, ratio of CC50 for african green monkey Vero cells to EC50 for Severe acute respiratory syndrome coronavirus 2; format: toxicity; conditions: read-out: Ratio CC50/EC50
HFL1 = assay: Cytotoxicity against human HFL1 cells; format: toxicity, cell-based
In short: (§1)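 Cell viability was measured by the EZ-Cytox assay, with CC50 as the read-out. Cell lines: HFL-1, human embryonic lung; L929, mouse fibroblast; NIH 3T3, mouse embryonic fibroblast; CHO-K1, Chinese hamster ovary.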

L929 = assay: Cytotoxicity against mouse L929 cells; format: toxicity, cell-based; in short: as §1
NIH3T3 = assay: Cytotoxicity against mouse NIH3T3 cells; format: toxicity, cell-based; in short: as §1
CHO-K1 = assay: Cytotoxicity against CHO-K1 cells; format: toxicity, cell-based, Cricetulus griseus; conditions: chinese hamster; in short: as §1
[2] = target: Voltage-gated inwardly rectifying potassium channel KCNH2 (Homo sapiens, UniProt Q12809); assay: Binding affinity to human ERG; format: toxicity
Voltage-gated inwardly rectifying potassium channel KCNH2, sequence (Q12809 whole entry): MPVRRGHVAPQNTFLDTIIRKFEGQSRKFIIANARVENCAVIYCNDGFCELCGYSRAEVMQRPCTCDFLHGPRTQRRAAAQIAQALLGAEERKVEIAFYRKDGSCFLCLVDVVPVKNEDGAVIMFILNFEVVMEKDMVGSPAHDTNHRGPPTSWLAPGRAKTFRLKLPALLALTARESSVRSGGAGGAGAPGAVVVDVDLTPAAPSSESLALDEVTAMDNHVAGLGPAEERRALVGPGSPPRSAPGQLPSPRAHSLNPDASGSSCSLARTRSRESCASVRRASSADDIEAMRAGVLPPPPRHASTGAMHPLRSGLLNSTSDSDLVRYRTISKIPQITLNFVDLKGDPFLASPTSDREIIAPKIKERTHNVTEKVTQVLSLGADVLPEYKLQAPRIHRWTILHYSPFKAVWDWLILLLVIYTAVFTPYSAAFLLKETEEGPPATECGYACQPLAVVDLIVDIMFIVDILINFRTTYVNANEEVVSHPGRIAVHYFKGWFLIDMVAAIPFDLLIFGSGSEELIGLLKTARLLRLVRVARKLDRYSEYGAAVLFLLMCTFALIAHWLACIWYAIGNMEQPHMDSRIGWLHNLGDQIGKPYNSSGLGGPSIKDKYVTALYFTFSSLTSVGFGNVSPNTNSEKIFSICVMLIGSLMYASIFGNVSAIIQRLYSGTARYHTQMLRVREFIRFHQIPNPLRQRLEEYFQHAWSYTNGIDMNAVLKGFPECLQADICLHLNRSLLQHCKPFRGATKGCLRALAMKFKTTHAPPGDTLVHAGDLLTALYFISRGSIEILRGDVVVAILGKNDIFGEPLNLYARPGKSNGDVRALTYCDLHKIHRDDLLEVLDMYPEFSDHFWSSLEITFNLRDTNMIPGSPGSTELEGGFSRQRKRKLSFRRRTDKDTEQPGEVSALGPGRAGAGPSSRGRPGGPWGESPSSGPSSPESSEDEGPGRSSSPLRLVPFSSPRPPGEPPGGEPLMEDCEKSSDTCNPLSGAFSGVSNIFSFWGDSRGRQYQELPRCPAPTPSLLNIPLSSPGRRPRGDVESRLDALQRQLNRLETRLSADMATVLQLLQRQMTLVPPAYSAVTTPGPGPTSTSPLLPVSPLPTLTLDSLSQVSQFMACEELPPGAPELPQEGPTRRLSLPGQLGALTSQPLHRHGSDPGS
In short: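 hERG fluorescence polarization ligand-binding assay; IC50 read-out.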

CYP1A2 = target: T1, CYP1A2 (Homo sapiens, UniProt P05177); assay: Inhibition of human CYP1A2 at 10 uM relative to control; format: ADME
T1 sequence (P05177 whole entry): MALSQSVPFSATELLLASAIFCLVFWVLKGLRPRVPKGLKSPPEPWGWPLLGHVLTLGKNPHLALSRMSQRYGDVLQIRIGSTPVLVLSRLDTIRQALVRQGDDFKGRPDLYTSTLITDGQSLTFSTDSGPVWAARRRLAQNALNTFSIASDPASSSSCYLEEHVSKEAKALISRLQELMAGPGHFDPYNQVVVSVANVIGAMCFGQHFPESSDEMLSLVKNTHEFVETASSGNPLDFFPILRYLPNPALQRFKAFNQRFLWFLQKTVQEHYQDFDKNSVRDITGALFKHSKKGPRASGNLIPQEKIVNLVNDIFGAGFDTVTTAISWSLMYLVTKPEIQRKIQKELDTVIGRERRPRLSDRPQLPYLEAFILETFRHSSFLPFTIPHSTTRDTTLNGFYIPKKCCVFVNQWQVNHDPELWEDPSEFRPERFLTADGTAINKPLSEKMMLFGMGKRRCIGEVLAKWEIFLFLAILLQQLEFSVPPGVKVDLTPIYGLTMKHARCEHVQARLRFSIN

CYP2C9 = CYP2C9 (Homo sapiens, UniProt P11712); assay: Inhibition of human CYP2C9 at 10 uM relative to control; format: ADME
CYP2C9, sequence (P11712 whole entry): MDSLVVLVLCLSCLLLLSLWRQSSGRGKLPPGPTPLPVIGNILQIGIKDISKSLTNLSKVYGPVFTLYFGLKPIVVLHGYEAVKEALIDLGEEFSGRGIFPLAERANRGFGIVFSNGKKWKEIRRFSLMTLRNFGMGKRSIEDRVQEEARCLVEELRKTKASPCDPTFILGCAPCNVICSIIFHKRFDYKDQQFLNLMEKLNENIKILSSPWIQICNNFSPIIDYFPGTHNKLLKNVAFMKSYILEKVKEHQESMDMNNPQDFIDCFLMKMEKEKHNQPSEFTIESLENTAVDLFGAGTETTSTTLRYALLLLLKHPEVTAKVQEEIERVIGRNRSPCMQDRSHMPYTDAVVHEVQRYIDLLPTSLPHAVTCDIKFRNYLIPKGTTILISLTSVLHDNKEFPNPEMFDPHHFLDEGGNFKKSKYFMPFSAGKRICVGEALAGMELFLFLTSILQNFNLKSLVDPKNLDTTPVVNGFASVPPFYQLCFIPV

CYP2C19 = CYP2C19 (Homo sapiens, UniProt P33261); assay: Inhibition of human CYP2C19 at 10 uM relative to control; format: ADME
CYP2C19, sequence (P33261 whole entry): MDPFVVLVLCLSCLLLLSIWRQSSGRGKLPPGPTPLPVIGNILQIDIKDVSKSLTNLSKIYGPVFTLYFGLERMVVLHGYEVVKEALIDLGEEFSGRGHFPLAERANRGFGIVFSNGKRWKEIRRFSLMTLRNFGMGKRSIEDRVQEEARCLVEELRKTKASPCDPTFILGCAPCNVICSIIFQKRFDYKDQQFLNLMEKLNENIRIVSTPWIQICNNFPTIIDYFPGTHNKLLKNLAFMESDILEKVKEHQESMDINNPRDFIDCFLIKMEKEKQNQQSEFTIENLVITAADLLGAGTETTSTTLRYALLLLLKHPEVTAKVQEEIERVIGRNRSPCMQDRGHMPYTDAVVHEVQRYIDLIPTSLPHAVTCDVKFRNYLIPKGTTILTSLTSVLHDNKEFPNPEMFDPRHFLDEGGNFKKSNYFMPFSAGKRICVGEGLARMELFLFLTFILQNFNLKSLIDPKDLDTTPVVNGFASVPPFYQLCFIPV

CYP2D6 = CYP2D6 (Homo sapiens, UniProt P10635); assay: Inhibition of human CYP2D6 at 10 uM relative to control; format: ADME
CYP2D6, sequence (P10635 whole entry): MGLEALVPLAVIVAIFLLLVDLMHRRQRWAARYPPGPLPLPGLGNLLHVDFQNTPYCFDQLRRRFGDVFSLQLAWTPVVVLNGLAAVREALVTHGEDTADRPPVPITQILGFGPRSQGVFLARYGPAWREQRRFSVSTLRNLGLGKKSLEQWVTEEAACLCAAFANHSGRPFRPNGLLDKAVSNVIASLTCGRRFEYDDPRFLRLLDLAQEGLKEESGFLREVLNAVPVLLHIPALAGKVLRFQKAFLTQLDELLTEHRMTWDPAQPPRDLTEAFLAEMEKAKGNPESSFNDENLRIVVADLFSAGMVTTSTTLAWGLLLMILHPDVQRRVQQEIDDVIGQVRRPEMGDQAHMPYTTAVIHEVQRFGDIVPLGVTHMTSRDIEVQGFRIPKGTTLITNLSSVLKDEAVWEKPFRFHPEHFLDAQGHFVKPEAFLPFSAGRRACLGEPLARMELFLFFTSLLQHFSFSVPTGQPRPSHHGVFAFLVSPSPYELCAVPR

CYP3A4 = CYP3A4 (Homo sapiens, UniProt P08684); assay: Inhibition of human CYP3A4 at 10 uM relative to control; format: ADME
CYP3A4, sequence (P08684 whole entry): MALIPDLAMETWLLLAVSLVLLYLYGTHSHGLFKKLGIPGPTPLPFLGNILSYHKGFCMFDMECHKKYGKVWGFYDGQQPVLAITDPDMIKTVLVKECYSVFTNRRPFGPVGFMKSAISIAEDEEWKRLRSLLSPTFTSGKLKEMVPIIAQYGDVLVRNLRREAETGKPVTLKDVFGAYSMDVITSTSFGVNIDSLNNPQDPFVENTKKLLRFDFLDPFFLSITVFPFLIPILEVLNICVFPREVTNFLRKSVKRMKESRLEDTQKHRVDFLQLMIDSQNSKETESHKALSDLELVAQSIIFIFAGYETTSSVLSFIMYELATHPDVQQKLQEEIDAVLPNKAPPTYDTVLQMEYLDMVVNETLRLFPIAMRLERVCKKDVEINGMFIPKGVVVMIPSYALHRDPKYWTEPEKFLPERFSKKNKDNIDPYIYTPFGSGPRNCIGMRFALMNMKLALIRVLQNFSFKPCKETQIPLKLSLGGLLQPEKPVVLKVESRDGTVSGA

[3] = Microsomal stability in mouse liver microsomes assessed as compound remaining after 30 mins in presence of NADPH; format: ADME, Microsome; conditions: read-out: Stability
[4] = Microsomal stability in rat liver microsomes assessed as compound remaining after 30 mins in presence of NADPH; format: ADME, Microsome; conditions: read-out: Stability
[5] = Microsomal stability in dog liver microsomes assessed as compound remaining after 30 mins in presence of NADPH; format: ADME, Canis lupus familiaris, Microsome; conditions: read-out: Stability
[6] = Microsomal stability in human liver microsomes assessed as compound remaining after 30 mins in presence of NADPH; format: ADME, Microsome; conditions: read-out: Stability

Row | SMILES | CC50 (Vero) | pEC50 (SARS-CoV-2) | selectivity ratio [1] | also measured
1 | CCC(CC)COC(=O)[C@H](C)N[P@](=O)(OC[C@H]1O[C@@](C#N)(c2ccc3c(N)ncnn23)[C@H](O)[C@@H]1O)Oc1ccccc1 | > 25 µM | – | – | –
2 | CC(C)(C)[C@H](NC(=O)C(F)(F)F)C(=O)N1C[C@H]2[C@@H]([C@H]1C(=O)N[C@H](C#N)C[C@@H]1CCNC1=O)C2(C)C | > 25 µM | – | – | –
3 | COC(=O)c1c([S+](C)[O-])[nH]c2cc(Cl)ccc2c1=O (stereo not drawn) | 12 µM | 5.03 | 1.3 | –
4 | CN(C)CCCNc1[nH]c2cc(Cl)ccc2c(=O)c1C(=O)O | > 25 µM | < 4.60 | 1 | –
5 | O=C(O)c1c(Nc2cccc(F)c2)[nH]c2cc(Cl)ccc2c1=O | > 25 µM | 5.82 | 16 | CC50 (HFL1): 48 µM; CC50 (L929): > 100 µM; CC50 (NIH3T3): 67 µM; CC50 (CHO-K1): 55 µM; pIC50 [2]: < 4.00; inhibition at 10 µM (CYP1A2): 72%; inhibition at 10 µM (CYP2C9): 59%; inhibition at 10 µM (CYP2C19): 9%; inhibition at 10 µM (CYP2D6): 3%; inhibition at 10 µM (CYP3A4): < 1%; remaining at 0.5 h [3]: 24%; remaining at 0.5 h [4]: 14%; remaining at 0.5 h [5]: 65%; remaining at 0.5 h [6]: 62%
6 | O=C(O)c1c(Nc2cccc(F)c2)[nH]c2ccccc2c1=O | > 25 µM | 5.40 | 6.2 | –
7 | O=C(O)c1c(Nc2cccc(F)c2)[nH]c2ccc(Cl)cc2c1=O | > 25 µM | 5.82 | 17 | –
8 | O=c1cc(Nc2cccc(F)c2)[nH]c2cc(F)c(F)cc12 | > 25 µM | < 4.60 | 1 | –
9 | COC(=O)c1c([S+](C)[O-])[nH]c2ccccc2c1=O (stereo not drawn) | > 25 µM | 4.87 | 1.9 | –
10 | COc1ccc2[nH]c(Nc3cccc(F)c3)c(C(=O)O)c(=O)c2c1 | > 25 µM | 5.48 | 7.6 | –
11 | CNC(=O)c1c(Nc2cccc(F)c2)[nH]c2cc(Cl)ccc2c1=O | > 25 µM | 5.10 | 3.2 | –
12 | O=C(O)c1c(Nc2ccc(F)cc2)[nH]c2ccc(Cl)cc2c1=O | > 25 µM | 5.55 | 8.9 | –
13 | O=C(O)c1c(Nc2cccc(F)c2)[nH]c2cc(F)c(F)cc2c1=O | > 25 µM | 5.48 | 7.5 | –
14 | O=C(O)c1c(Nc2ccc(F)cc2)[nH]c2cc(F)c(F)cc2c1=O | > 25 µM | 5.46 | 7.2 | –
15 | O=C(O)c1c(NC2CCCCC2)[nH]c2cc(Cl)ccc2c1=O | > 25 µM | 5.36 | 5.7 | –
16 | CCN(CC)CCCC(C)Nc1ccnc2cc(Cl)ccc12 (stereo not drawn) [CHLOROQUINE] | > 25 µM | 5.09 | 3 | –
